# From article PMC7641749 (Nucleic Acids Research, 2020)
# Test system: ERH
# Assay: Co-immunoprecipitation and Western blot of DGCR8 mutants and fragments with ERH
# Assay type: binding, human
# Settings: co-IP / Western blot, overexpressed DGCR8 mutants, HEK293E, RNase A
# Procedure, shortened: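 HEK293E cells at 50% confluence were transfected with 5 μg total of Flag-, HA- or myc-tagged plasmids using branched/linear PEI (1:1) and harvested after 2 days. Anti-Flag, anti-HA or protein G-bound anti-myc beads were incubated with lysate 1–2 h at 4°C, washed three times and eluted in SDS buffer for western blot.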
row,Molecule,interaction with ERH
1,"Deletion of the N-terminus of DGCR8 (1–275 aa): DGCR8 with deletion of 1–275 aa (protein, UniProt Q8WYQ5 276-773, looked up, fragment) DGETSVQPMMTKIKTVLKSRGRPPTEPLPDGWIMTFHNSGVPVYLHRESRVVTWSRPYFLGTGSIRKHDPPLSSIPCLHYKKMKDNEEREQSSDLTPSGDVSPVKPLSRSAELEFPLDEPDSMGADPGPPDEKDPLGAEAAPGALGQVKAKVEVCKDESVDLEEFRSYLEKRFDFEQVTVKKFRTWAERRQFNREMKRKQAESERPILPANQKLITLSVQDAPTKKEFVINPNGKSEVCILHEYMQRVLKVRPVYNFFECENPSEPFGASVTIDGVTYGSGTASSKKLAKNKAARATLEILIPDFVKQTSEEKPKDSEELEYFNHISIEDSRVYELTSKAGLLSPYQILHECLKRNHGMGDTSIKFEVVPGKNQKSEYVMACGKHTVRGWCKNKRVGKQLASQKILQLLHPHVKNWGSLLRMYGRESSKMVKQETSDKSVIELQQYAKKNKPNLHILSKLQEEMKRLAEEREETRKKPKMSIVASAQPGGEPLCTVDV",abrogated the interaction
2,DG_Ala mut: V105A/F108A/L112A/L114A/L115A (protein) METDESPSPLPCGPAGEAVMESRARPFQALPREQSPPPPLQTSSGAEVMDVGSGGDGQSELPAEDPFNFYGASLLSKGSFSKGRLLIDPNCSGHSPRTARHAPAARKASPDAKAAKDVKISVSFTESCRSKDRKVLYTGAERDVRAECGLLLSPVSGDVHACPFGGSVGDGVGIGGESADKKDEENELDQEKRVEYAVLDELEDFTDNLELDEEGAGGFTAKAIVQRDRVDEEALNFPYEDDFDNDVDALLEEGLCAPKKRRTEEKYGGDSDHPSDGETSVQPMMTKIKTVLKSRGRPPTEPLPDGWIMTFHNSGVPVYLHRESRVVTWSRPYFLGTGSIRKHDPPLSSIPCLHYKKMKDNEEREQSSDLTPSGDVSPVKPLSRSAELEFPLDEPDSMGADPGPPDEKDPLGAEAAPGALGQVKAKVEVCKDESVDLEEFRSYLEKRFDFEQVTVKKFRTWAERRQFNREMKRKQAESERPILPANQKLITLSVQDAPTKKEFVINPNGKSEVCILHEYMQRVLKVRPVYNFFECENPSEPFGASVTIDGVTYGSGTASSKKLAKNKAARATLEILIPDFVKQTSEEKPKDSEELEYFNHISIEDSRVYELTSKAGLLSPYQILHECLKRNHGMGDTSIKFEVVPGKNQKSEYVMACGKHTVRGWCKNKRVGKQLASQKILQLLHPHVKNWGSLLRMYGRESSKMVKQETSDKSVIELQQYAKKNKPNLHILSKLQEEMKRLAEEREETRKKPKMSIVASAQPGGEPLCTVDV,impaired in ERH binding
3,DG115–773: 1–114 aa of DGCR8 was deleted (protein) LKDVKISVSFTESCRSKDRKVLYTGAERDVRAECGLLLSPVSGDVHACPFGGSVGDGVGIGGESADKKDEENELDQEKRVEYAVLDELEDFTDNLELDEEGAGGFTAKAIVQRDRVDEEALNFPYEDDFDNDVDALLEEGLCAPKKRRTEEKYGGDSDHPSDGETSVQPMMTKIKTVLKSRGRPPTEPLPDGWIMTFHNSGVPVYLHRESRVVTWSRPYFLGTGSIRKHDPPLSSIPCLHYKKMKDNEEREQSSDLTPSGDVSPVKPLSRSAELEFPLDEPDSMGADPGPPDEKDPLGAEAAPGALGQVKAKVEVCKDESVDLEEFRSYLEKRFDFEQVTVKKFRTWAERRQFNREMKRKQAESERPILPANQKLITLSVQDAPTKKEFVINPNGKSEVCILHEYMQRVLKVRPVYNFFECENPSEPFGASVTIDGVTYGSGTASSKKLAKNKAARATLEILIPDFVKQTSEEKPKDSEELEYFNHISIEDSRVYELTSKAGLLSPYQILHECLKRNHGMGDTSIKFEVVPGKNQKSEYVMACGKHTVRGWCKNKRVGKQLASQKILQLLHPHVKNWGSLLRMYGRESSKMVKQETSDKSVIELQQYAKKNKPNLHILSKLQEEMKRLAEEREETRKKPKMSIVASAQPGGEPLCTVDV,could not pull down ERH
4,DGΔ96–115: 96–115 aa of DGCR8 was removed (protein) METDESPSPLPCGPAGEAVMESRARPFQALPREQSPPPPLQTSSGAEVMDVGSGGDGQSELPAEDPFNFYGASLLSKGSFSKGRLLIDPNCSGHSKDVKISVSFTESCRSKDRKVLYTGAERDVRAECGLLLSPVSGDVHACPFGGSVGDGVGIGGESADKKDEENELDQEKRVEYAVLDELEDFTDNLELDEEGAGGFTAKAIVQRDRVDEEALNFPYEDDFDNDVDALLEEGLCAPKKRRTEEKYGGDSDHPSDGETSVQPMMTKIKTVLKSRGRPPTEPLPDGWIMTFHNSGVPVYLHRESRVVTWSRPYFLGTGSIRKHDPPLSSIPCLHYKKMKDNEEREQSSDLTPSGDVSPVKPLSRSAELEFPLDEPDSMGADPGPPDEKDPLGAEAAPGALGQVKAKVEVCKDESVDLEEFRSYLEKRFDFEQVTVKKFRTWAERRQFNREMKRKQAESERPILPANQKLITLSVQDAPTKKEFVINPNGKSEVCILHEYMQRVLKVRPVYNFFECENPSEPFGASVTIDGVTYGSGTASSKKLAKNKAARATLEILIPDFVKQTSEEKPKDSEELEYFNHISIEDSRVYELTSKAGLLSPYQILHECLKRNHGMGDTSIKFEVVPGKNQKSEYVMACGKHTVRGWCKNKRVGKQLASQKILQLLHPHVKNWGSLLRMYGRESSKMVKQETSDKSVIELQQYAKKNKPNLHILSKLQEEMKRLAEEREETRKKPKMSIVASAQPGGEPLCTVDV,could not pull down ERH
